Data set [1] relates to Staphylococcus aureus. Nature of the data set: Resistance ratio of compound MIC for methicillin-resistant Staphylococcus aureus after 20 passages to compound MIC for methicillin-resistant Staphylococcus aureus after 16 to 20 hrs by CLSI-based broth microdilution method. The class given is functional. Summed up: (§1)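 Serial passaging: after each 24 h MIC assay, cells grown at 1/2 MIC were transferred and the MIC assayed again, for 20 passages. Done with S. aureus, E. coli and MRSA. MIC plotted against days of passage. Experiment repeated twice.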
A general note: Broth dilution looks for growth in wells or tubes with falling amounts of substance.

Data set [2] deals with Escherichia coli. As to the kind of experiment: Antibiofilm activity against 24 hrs preformed biofilm of Escherichia coli ATCC 25922 assessed as eradication of preformed biofilm incubated for 24 hrs by crystal violet staining assay. It is filed as functional.
For data set [3], the system named is Escherichia coli. Nature of the data set: Antibiofilm activity against 72 hrs preformed biofilm of Escherichia coli ATCC 25922 assessed as biofilm viability at 128 ug/ml incubated for 24 hrs by […] (reference value: 16.1 log10CFU). It is filed as functional. The settings on record: dose 128 µg/ml. Summed up:
(§2)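 E. coli from mid-log phase was diluted to ~10^5 CFU/mL in M9 medium with 0.02% casamino acids and 0.5% glycerol and formed biofilm without shaking for 72 h. Wells were PBS-washed, then treated with 2-128 µg/mL for 24 h at 37 °C; medium-only wells served as control. Cells were released with trypsin-EDTA and plated as tenfold dilutions. Viability was given as log10 CFU/well.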

The test system of data set [4] is Escherichia coli. As to the kind of experiment: Antibiofilm activity against 72 hrs preformed biofilm of Escherichia coli ATCC 25922 assessed as biofilm viability at 64 ug/ml incubated for 24 hrs by […] (reference value: 16.1 log10CFU). It is filed as functional. The settings on record: dose 64 µg/ml. Summed up:
as §2

The subject of data set [5] is Escherichia coli. As to the kind of experiment: Antibiofilm activity against 72 hrs preformed biofilm of Escherichia coli ATCC 25922 assessed as biofilm viability at 32 ug/ml incubated for 24 hrs by […] (reference value: 16.1 log10CFU). The settings on record: dose 32 µg/ml. It is filed as functional. Summed up: as §2
The subject of data set [6] is Escherichia coli. Nature of the data set: Antibiofilm activity against 72 hrs preformed biofilm of Escherichia coli ATCC 25922 assessed as biofilm viability at 16 ug/ml incubated for 24 hrs by […] (reference value: 16.1 log10CFU). The class given is functional. The settings on record: dose 16 µg/ml. Summed up: as §2
Data set [7] concerns Escherichia coli. Nature of the data set: Antibiofilm activity against 72 hrs preformed biofilm of Escherichia coli ATCC 25922 assessed as biofilm viability at 8 ug/ml incubated for 24 hrs by […] (reference value: 16.1 log10CFU). The class given is functional. The settings on record: dose 8 µg/ml. Summed up:
as §2

Data set [8] concerns Escherichia coli. As to the kind of experiment: Antibiofilm activity against 72 hrs preformed biofilm of Escherichia coli ATCC 25922 assessed as biofilm viability at 4 ug/ml incubated for 24 hrs by […] (reference value: 16.1 log10CFU). The class given is functional. The settings on record: dose 4 µg/ml. Summed up: as §2
Data set [9] concerns Escherichia coli. Nature of the data set: Antibiofilm activity against 72 hrs preformed biofilm of Escherichia coli ATCC 25922 assessed as biofilm viability at 2 ug/ml incubated for 24 hrs by […] (reference value: 16.1 log10CFU). It is filed as functional. The following applies: dose 2 µg/ml. Summed up: as §2
Data set [10] relates to Staphylococcus aureus. As to the kind of experiment: Antibiofilm activity against 24 hrs preformed biofilm of Staphylococcus aureus ATCC 29213 assessed as biofilm viability at 64 ug/ml incubated for 24 hrs by crystal violet staining analysis (reference value: 18.9 1og10CFU). The class given is functional. The following applies: dose 64 µg/ml.
Data set [11] deals with Staphylococcus aureus. As to the kind of experiment: Antibiofilm activity against 24 hrs preformed biofilm of Staphylococcus aureus ATCC 29213 assessed as biofilm viability at 16 ug/ml incubated for 24 hrs by crystal violet staining analysis (reference value: 18.9 1og10CFU). The following applies: dose 16 µg/ml. The class given is functional.
The subject of data set [12] is Staphylococcus aureus. As to the kind of experiment: Antibiofilm activity against 24 hrs preformed biofilm of Staphylococcus aureus ATCC 29213 assessed as biofilm viability at 8 ug/ml incubated for 24 hrs by crystal violet staining analysis (reference value: 18.9 1og10CFU). The class given is functional. The settings on record: dose 8 µg/ml.
Data set [13] relates to Staphylococcus aureus. As to the kind of experiment: Antibiofilm activity against 24 hrs preformed biofilm of Staphylococcus aureus ATCC 29213 assessed as biofilm viability at 4 ug/ml incubated for 24 hrs by crystal violet staining analysis (reference value: 18.9 1og10CFU). The class given is functional. The settings on record: dose 4 µg/ml.
In data set [14] the test system is Escherichia coli. Nature of the data set: Bactericidal activity against early exponential phase of Escherichia coli ATCC 25922 at 4X MIC measured after 2 to 6 hrs hrs by time-kill kinetic assay. It is filed as functional, organism-based. The following applies: time 2-6 hrs. Summed up: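 An overnight culture was diluted 1:10,000 in MHB and shaken at 225 rpm and 37 °C for 2 h (early exponential phase), then exposed to compound. Samples taken at intervals were centrifuged, resuspended in PBS, plated as tenfold dilutions on MHA and incubated overnight at 37 °C. CFU/mL were counted. Biological replicates were run.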

For data set [15], the system named is Staphylococcus aureus. As to the kind of experiment: Antibacterial activity against Staphylococcus aureus ATCC 29213 assessed as reduction in bacterial growth compound preincubated with 50% sheep plasma for 6 hrs followed by incubation for 20 to 24 hrs by agar plate method. The settings on record: time 20-24 hrs. The class given is functional. Summed up: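 Sheep plasma came from centrifuged defibrinated blood. Compound at 512 µg/mL in 50% water/50% plasma was preincubated at 37 °C for 0, 3 or 6 h, then serially diluted (256 to 4 µg/mL). Dilutions were mixed 1:3 with S. aureus suspension (10^5 CFU/mL) and incubated 20-24 h at 37 °C. MBC was taken as no colonies after 20 µL was plated on agar.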

Data set [16] in a line: Selectivity index, ratio of HC50 for Sheep erythrocytes to MIC for Staphylococcus aureus ATCC 29213. The class given is toxicity.
The subject of data set [17] is Staphylococcus aureus. Nature of the data set: Antibacterial activity against methicillin-resistant Staphylococcus aureus assessed as reduction in bacterial growth following incubation in 50% MHB medium and 50% serum and meaured after incubation with compound for 20 to 24 hrs by agar plate method. It is filed as functional. The following applies: time 20-24 hrs. Summed up:
(§3)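 Sheep plasma obtained by centrifuging defibrinated blood at 3500 rpm for 10 min; serum isolated in serum tubes. MRSA at 10^5 CFU/mL in 50% MHB plus 50% serum, plasma or blood, or in MHB alone. Compound dilutions (512 to 4 µg/mL, pre-mixing) added 50 µL to 150 µL bacteria, 37 °C for 20-24 h. Then 20 µL plated on MHA, 37 °C 20-24 h; MBC taken as no colonies. Two repeats.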

The nature of data set [18]: Solubility of the compound in water at room temperature. The class given is physicochemical. The following applies: buffer.
Data set [19] has as its system Staphylococcus aureus. Nature of the data set: Antibacterial activity against Staphylococcus aureus ATCC 29213 assessed as reduction in bacterial measured after 20 passages by CLSI-based broth microdilution method. The class given is functional. Summed up:
as §1

Data set [20] concerns HeLa. As to the kind of experiment: Cytotoxicity against human HeLa cells assessed as viable cells by measuring increase in green fluorescence intensity at 1 to 4 ug/mL incubated for 24 hrs by calcein-AM/propidium iodide staining based fluorescence microscopy. It is filed as cell-based. The settings on record: dose 1-4 µg/ml. Summed up: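 HeLa cells in 12-well plates were treated 24 h at 1, 2 or 4 µg/mL, with untreated and 0.1% Triton X-100 controls. Cells were stained with 2 µM calcein AM and 4.5 µM propidium iodide for 15 min at 37 °C and imaged by fluorescence microscopy (calcein 500-550 nm band-pass; PI 590-800 nm long-pass). Three repeats.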

Data set [21] concerns Staphylococcus aureus. As to the kind of experiment: Antibacterial activity against methicillin-resistant Staphylococcus aureus assessed as reduction in bacterial growth following incubation in MHB medium and meaured after incubation with compound for 20 to 24 hrs by agar plate method. The class given is functional. The settings on record: time 20-24 hrs. Summed up: as §3

The structures appear in SMILES notation. Active and inactive are the calls of the source.

One may read the MBC as the smallest concentration meeting the test's criterion for killing. As usually defined, the MIC is the lowest concentration that inhibits growth of the organism. For `CCCCCCCCCCCN(C[C@H]1CN(c2ccc(N3CCOCC3)c(F)c2)C(=O)O1)C(=O)[C@@H](N)CCCCN.Cl.Cl`, the Ratio in data set [1] worked out at 2. Moreover, the MBEC in data set [2] came to 128 µg/mL. Moreover, the MBEC80 in [2] is 112.8 µg/mL. Besides, the MBEC90 in [2] was 120.3 µg/mL. Moreover, the Activity in data set [3] amounted to 5.3 log10CFU; in [4], 6 log10CFU; in [5], 6.1 log10CFU; in data set [6], 7.1 log10CFU; in data set [7], 8 log10CFU; in data set [8], 8.5 log10CFU. Also, the Activity was 10.2 log10CFU in [9]; 5.9 log10CFU in [10]; 8.7 log10CFU in data set [11]; 9.9 log10CFU in [12]; 12.9 log10CFU in data set [13]; “Non-Toxic” in data set [20]. Besides, in data set [14], the outcome was Active. For the same molecule, the MBC in data set [15] was 64 µg/mL; in data set [17] it was above 128 µg/mL; in data set [21] it was 128 µg/mL. Besides, the selectivity ratio in data set [16] is 50. The solubility result in data set [18] was “Soluble”. In data set [19], the MIC was 2 µg/mL.

The values above are taken from ChEMBL document CHEMBL4673214, “Synthesis and antibacterial bioactivities of cationic deacetyl linezolid amphiphiles” (Eur J Med Chem, 2018).
